ChEMBL document CHEMBL2177013, “Synthesis and biological evaluation of tylophorine-derived dibenzoquinolines as orally active agents: exploration of the role of tylophorine e ring on biological activity” (J Med Chem, 2012)
≈ marks a conversion by molar mass, not a printed value. Calls of active or inactive are those of the source. The rule behind the calls is not given here.

Legend:
[1] = Solubility in DMSO; assay type: physicochemical
Summary of the method: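 Compound dissolved in DMSO with sonication; maximal volume before precipitation measured and used to calculate saturation solubility.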

NCI-H460 [2] = experiment: Growth inhibition of human NCI-H460 cells; assay type: functional
Summary of the method: (§1)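 Cells seeded per well: NUGC-3 4500, HONE-1 6000, MCF-7 6500, NCI-H460 2500, HepG2 10000, A549 5000; A549 grown in RPMI 1640 with 2 g/L NaHCO₃, 2 mM L-glutamine and 10% FBS. GI₅₀ = concentration giving 50% growth inhibition, mean of at least three experiments each in duplicate. Paclitaxel served as positive control.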

NUGC-3 = experiment: Growth inhibition of human NUGC3 cells; assay type: functional; summary of the method: as §1
[3] = Oral bioavailability in Sprague-Dawley rat at 3 mg/kg by HPLC-MS method; assay type: ADME, organism-based; settings: in vivo
Summary of the method: (§2)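 Male rats (330−380 g, 9−10 weeks), jugular vein cannula implanted 1 day before, fasted. 3 mg/kg given iv or orally (n = 3) in DMA/PEG400 30/70 v/v. Blood (150 μL) drawn at 0, 2, 5 (iv only), 15, 30 min and 1, 2, 4, 6, 8, 12, 24 h; plasma analysed by HPLC-MS; noncompartmental analysis.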

[4] = Solubility in DMA; assay type: physicochemical
[5] = test system: Transmissible gastroenteritis virus; experiment: Antiviral activity against Transmissible gastroenteritis virus infected in ST cells pre-treated 2 hrs before virus infection measured 6 hrs post virus infection by immunofluorescent assay; assay type: functional, organism-based; settings: Alphacoronavirus 1, ST
Summary of the method: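 ST cells, with or without 2 h compound pretreatment (10 concentrations), infected with TGEV at MOI 10. Immunofluorescence with anti-spike and anti-nucleocapsid antibodies at 6 hpi. EC50 from dose–response curves, mean of at least three experiments, each in duplicate.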

SF-268 = experiment: Growth inhibition of human SF268 cells; assay type: functional
Summary of the method: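 SF-268 glioblastoma cells seeded 7500 cells/well in 96-well plates; growth inhibition measured with compound. GI50 as mean of at least three experiments, each in duplicate; paclitaxel positive control.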

MCF7 [6] = experiment: Growth inhibition of human MCF7 cells; assay type: functional; summary of the method: as §1
[7] = Growth inhibition of human HONE1 cells; assay type: functional; summary of the method: as §1
A549 [8] = experiment: Down regulation of cyclin A2 expression in human A549 cells incubated for 24 hrs by Western blotting; assay type: functional, cell-based
[9] = Apparent elimination half life in Sprague-Dawley rat at 3 mg/kg, po by HPLC-MS method; assay type: ADME, organism-based; parameters: dose 3 mg/kg, route oral; settings: in vivo, read-out: betat1/2(app) (converted); summary of the method: as §2
HepG2 = experiment: Growth inhibition of human HepG2 cells; assay type: functional; summary of the method: as §1
A549 [10] = experiment: Induction of c-Jun protein accumulation in human A549 cells incubated for 24 hrs by Western blotting; assay type: functional, cell-based
RAW264.7 [11] = experiment: Reduction in LPS/INFgamma-induced iNOS protein expression in mouse RAW264.7 cells incubated for 20 hrs by Western blotting; assay type: functional, cell-based
Summary of the method: (§3)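 LPS/IFNγ-stimulated RAW264.7 cells treated with compound for 20 h. iNOS, COX-2 and GAPDH detected by Western blot; representative of at least three independent experiments.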

[12] = Tmax in Sprague-Dawley rat at 3 mg/kg, po by HPLC-MS method; assay type: ADME, organism-based; parameters: dose 3 mg/kg, route oral; settings: in vivo; summary of the method: as §2
[13] = test system: Transmissible gastroenteritis virus; experiment: Antiviral activity against Transmissible gastroenteritis virus infected in ST cells assessed as reduction in N-protein expression pre-treated before virus infection measured 16 hrs post virus infection by Western blotting; assay type: functional, organism-based
Summary of the method: (§4)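 ST cells pretreated with compound, then infected with TGEV. Western blot for nucleocapsid (N) protein, caspase 3 (cleavage of procaspase 3) and GAPDH at 16 hpi. Representative of at least three independent experiments.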

[14] = Cmax in Sprague-Dawley rat at 3 mg/kg, po by HPLC-MS method; assay type: ADME, organism-based; parameters: dose 3 mg/kg, route oral; settings: in vivo; summary of the method: as §2
A549 [15] = experiment: Growth inhibition of human A549 cells; assay type: functional; summary of the method: as §1
MCF7 [16] = experiment: Down regulation of cyclin A2 expression in human MCF7 cells incubated for 24 hrs by Western blotting; assay type: functional, cell-based
NCI-H460 [17] = experiment: Down regulation of cyclin A2 expression in human NCI-H460 cells incubated for 24 hrs by Western blotting; assay type: functional, cell-based
NCI-H460 [18] = experiment: Induction of c-Jun protein accumulation in human NCI-H460 cells incubated for 24 hrs by Western blotting; assay type: functional, cell-based
MCF7 [19] = experiment: Induction of c-Jun protein accumulation in human MCF7 cells incubated for 24 hrs by Western blotting; assay type: functional, cell-based
[20] = test system: Transmissible gastroenteritis virus; experiment: Antiviral activity against Transmissible gastroenteritis virus infected in ST cells assessed as reduction in caspase-3 activation pre-treated before virus infection measured 16 hrs post virus infection by Western blotting; assay type: functional, organism-based; summary of the method: as §4
[21] = Apparent elimination half life in Sprague-Dawley rat at 3 mg/kg, iv by HPLC-MS method; assay type: ADME, organism-based; parameters: dose 3 mg/kg, route intravenous; settings: in vivo, read-out: betat1/2(app) (converted); summary of the method: as §2
[22] = Clearance in Sprague-Dawley rat at 3 mg/kg, iv by HPLC-MS method; assay type: ADME, organism-based; parameters: dose 3 mg/kg, route intravenous; settings: in vivo; summary of the method: as §2
RAW264.7 [23] = experiment: Reduction in LPS/INFgamma-induced COX2 protein expression in mouse RAW264.7 cells incubated for 20 hrs by Western blotting; assay type: functional, cell-based; summary of the method: as §3
[24] = AUC (0 to infinity) in Sprague-Dawley rat at 3 mg/kg, iv by HPLC-MS method; assay type: ADME, organism-based; parameters: time infinity, dose 3 mg/kg, route intravenous; settings: plasma
Summary of the method: (§5)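 Male rats (330−380 g, 9−10 weeks old), jugular vein cannulated 1 day before dosing, fasted; 3 mg/kg iv or oral in DMA/PEG400 (30/70, v/v), n = 3. Blood (150 μL) drawn at 0, 2, 5 (iv only), 15, 30 min and 1, 2, 4, 6, 8, 12, 24 h, kept on ice; plasma analysed by HPLC-MS; noncompartmental analysis.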

[25] = AUC (0 to infinity) in Sprague-Dawley rat at 3 mg/kg, po by HPLC-MS method; assay type: ADME, organism-based; parameters: dose 3 mg/kg, route oral, time infinity; settings: plasma; summary of the method: as §5
[26] = Volume of distribution at steady state in Sprague-Dawley rat at 3 mg/kg, iv by HPLC-MS method; assay type: ADME, organism-based; parameters: dose 3 mg/kg, route intravenous; settings: in vivo, read-out: Vdss; summary of the method: as §2
[27] = Cytotoxicity against mouse RAW264.7 cells; assay type: cell-based
Summary of the method: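 RAW264.7 cells stimulated with LPS/IFNγ and compound-treated in parallel with the NO assay; CC50 taken as concentration giving 50% inhibition of cell growth. Mean of at least three experiments, each in duplicate.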

RAW264.7 [28] = experiment: Antiinflammatory activity in mouse RAW264.7 cells assessed as inhibition of LPS-induced nitric oxide production incubated for 18 hrs by nitrate/nitrite assay; assay type: functional, cell-based; settings: RAW264.7, 18 h
Summary of the method: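 RAW264.7 seeded 65000 cells/well, cultured 24 h, then medium replaced with complete medium containing IFNγ (20 ng/mL)/LPS (5 μg/mL) plus compound at various concentrations for 18 h; nitric oxide measured by Nitrate/Nitrite kit. EC50 as mean of at least three experiments, each in duplicate.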

| SMILES | solubility [1] [mM] | GI50 (NCI-H460 [2]) [nM] | GI50 (NUGC-3) [nM] | bioavailability [3] [%] | solubility [4] | EC50 [5] [nM] | GI50 (SF-268) [nM] | GI50 (MCF7 [6]) [nM] | GI50 [7] [nM] | GI50 (HepG2) [nM] | GI50 (A549 [15]) [nM] | further results |
| --- | --- | --- | --- | --- | --- | --- | --- | --- | --- | --- | --- | --- |
| COc1cc2c3c(c4cc(OC)c(OC)cc4c2cc1OC)CN1CCCCC1C3 (stereo not drawn) | 12.3 (≈ 5.01 mg/mL) | 100 | 140 | 53 | soluble | 30 | 140 | 110 | 140 | – | – | – |
| COc1cc2c3c(c4cc(OC)c(OC)cc4c2cc1OC)CN1CCCCCC1C3 (stereo not drawn) | – | 930 | 620 | – | – | 1050 | 960 | 960 | 1150 | – | – | – |
| COc1ccc(C2=C(c3ccc(OC)c(OC)c3)CN3CCC[C@H]3C2)cc1OC | – | 17000 | 14500 | – | – | 15400 | 24200 | 18500 | 17300 | – | – | – |
| CCN1CCc2c(c3cc(OC)c(OC)cc3c3cc(OC)ccc23)C1 | – | 300 | 320 | 105 | – | 580 | – | 370 | 570 | 660 | 400 | Activity (A549 [8]): Active; half-life [9]: 6.3 h; Activity (A549 [10]): Active; Activity (RAW264.7 [11]): Active; Tmax [12]: 0.3 h; Activity [13]: Active; Cmax [14]: 535 ng/mL; Activity (MCF7 [16]): Active; Activity (NCI-H460 [17]): Active; Activity (NCI-H460 [18]): Active; Activity (MCF7 [19]): Active; Activity [20]: Active; half-life [21]: 16 h; clearance [22]: 20 mL/min/kg; Activity (RAW264.7 [23]): Active; AUC(0-inf) [24]: 2320 ng·h/mL; AUC(0-inf) [25]: 2470 ng·h/mL; Vd [26]: 5.1 L/kg |
| CCN1CCc2c(c3cc(OC)c(OC)cc3c3cc(OC)c(OC)cc23)C1 | 50 (≈ 19.1 mg/mL) | 1010 | 620 | – | soluble | 1650 | – | 750 | 1570 | 1000 | 970 | CC50 [27]: > 4000 nM; EC50 (RAW264.7 [28]): 1420 nM |
